Screening data as filed in PubChem BioAssay.
Kir21 inh: blocks the mouse Kir2.1 inward-rectifier potassium channel. HEK293-Kir2.1, FluxOR thallium flux fluorescence; active compounds read low. B-score at 10 µM. 0.85% of 310,000 active;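 active = fluorescence ratio B-score at or below minus 3 SD of library scores, with starting-brightness B-score within 2 SD, cut at about -4.2 in these data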;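 also: channel flux triggered by added potassium and thallium sulfate stimulus; B-score of peak minus minimum fluorescence over baseline after thallium stimulus; more negative B-score means stronger Kir2.1 block with less thallium influx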
KCNQ1 act: human KCNQ1 channel potentiation or activation; CHO-K1 KCNQ1, thallium flux FluxOR fluorescence; active compounds read high; P51787; B-score at 10 µM; 0.35% of 310,000 active;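 active = fluorescence ratio B-score, a plate-corrected score, at least three library SD, with initial intensity B-score within 5 SD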
Target sequence (P51787 whole entry, looked up): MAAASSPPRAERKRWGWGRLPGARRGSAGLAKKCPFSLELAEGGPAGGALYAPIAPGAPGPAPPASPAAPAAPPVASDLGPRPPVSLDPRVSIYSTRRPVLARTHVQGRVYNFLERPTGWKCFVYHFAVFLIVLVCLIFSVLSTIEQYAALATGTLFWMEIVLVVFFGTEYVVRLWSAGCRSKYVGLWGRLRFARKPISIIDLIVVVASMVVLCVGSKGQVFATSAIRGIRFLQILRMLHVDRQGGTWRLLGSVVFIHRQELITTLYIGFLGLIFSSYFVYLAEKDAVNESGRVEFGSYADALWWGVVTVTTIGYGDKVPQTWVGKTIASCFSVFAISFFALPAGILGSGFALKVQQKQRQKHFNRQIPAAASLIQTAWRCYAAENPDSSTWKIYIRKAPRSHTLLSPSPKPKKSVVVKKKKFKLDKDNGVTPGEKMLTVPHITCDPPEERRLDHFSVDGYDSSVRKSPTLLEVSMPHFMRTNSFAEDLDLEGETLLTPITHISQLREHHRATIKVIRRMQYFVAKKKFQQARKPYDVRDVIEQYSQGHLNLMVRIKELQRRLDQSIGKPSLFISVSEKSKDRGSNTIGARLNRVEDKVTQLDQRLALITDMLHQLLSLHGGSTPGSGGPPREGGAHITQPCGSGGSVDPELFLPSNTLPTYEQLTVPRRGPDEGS
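Schedule – 37 °C overnight plating, 90-min dark dye load, 20-min compound pretreatment · System – stable KCNQ1 CHO-K1 line · Probe or stimulus – thallium- and potassium-containing depolarizing buffer · Measured by – kinetic FluxOR fluorescence, 10 s baseline plus 110 s post-stimulus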
KCNQ1 inh: inhibitors of human KCNQ1 potassium channel; CHO-K1 KCNQ1, FluxOR thallium flux fluorescence; active compounds read high; P51787; 1.3% of 310,000 active; B-score at 10 µM;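 active = compounds whose thallium flux B-score, printed positive for inhibition, exceeds three library SD while starting fluorescence stays within three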;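 also: channel opened by potassium depolarization with thallium stimulus after 20 min compound exposure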
KCNK3 block: human KCNK3 channel inhibition, primary screen; CHO-KCNK3 thallium flux, FluxOR fluorescence; active compounds read low; B-score at 10 µM; 0.84% of 340,000 active; AID 602410;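 active = B-score under library mean minus 4 SD, starting fluorescence ratio at most library mean plus 5 SD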;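 also: more negative B-score means stronger inhibition of thallium flux through KCNK3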
hERG protect: compounds protecting human hERG from proarrhythmic drug block; CHO-hERG, FluxOR thallium flux, dofetilide IC70 present; activation (rescue from dofetilide block), less the hit threshold, % at 10 µM; 0.51% of 310,000 active; AID 1511;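 active = activation above the mean of controls blocked by dofetilide plus 5 SD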;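 also: thallium influx through hERG after potassium depolarization seen as dye fluorescence rise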
KCNK9 block: human KCNK9 channel inhibition | HEK293 KCNK9, FluxOR thallium flux fluorescence; active compounds read low | B-score at 10 µM | 1.2% of 310,000 active;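 active = ratio B-score over 3 SD below the library mean, with starting fluorescence within 5 SD of its mean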;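 also: negative B-score means less thallium flux so channel inhibition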
KCNK3 confirm: confirmation of human KCNK3 two-pore domain potassium channel inhibitors; shares compounds with KCNK3 block; CHO-KCNK3 thallium flux, FluxOR fluorescence; 0% buffer, 100% carvedilol maximal block; 99% of 2,400 active; ratio percent of control, % at 10 µM;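 active = ratio percent of control, averaged over triplicates, above buffer control mean plus 5 SD, cut at about 64% in these data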;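 also: ratio is the fluorescence rise from min to max over baseline after thallium stimulus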
KCNK3 noninduced: activity in cells without induced KCNK3 expression | shares compounds with KCNK3 block | non-induced KCNK3 parental cells, FluxOR thallium flux; active compounds read low | thallium flux ratio (lower = more inhibition) at 10 µM | 40% of 2,400 active;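 active = thallium flux ratio, averaged over three wells, more than 5 SD below the buffer control mean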;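 also: host cells are CHO cells without KCNK3 induction; ratio is peak minus trough fluorescence over baseline then normalized to buffer controls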
Numbers without * were called inactive; i = inactive; . = no result shown. An excerpt weighted towards active compounds, which were near 3.8% of everything screened.

SMILES	Kir21 inh	KCNQ1 act	KCNQ1 inh	KCNK3 block	hERG protect	KCNK9 block	KCNK3 confirm	KCNK3 noninduced
COc1ccc(CN(C)c2ncnc3sccc23)c(OC)c1OC	-0.09	i	i	i	-13	i	.	.
CSc1ncccc1C(=O)NCC12CC3CC(CC(C3)C1)C2	-0.03	i	i	i	-5	i	.	.
Cc1c(N)c(=O)n(-c2ccccc2)n1C	.	.	.	i	.	.	.	.
Cc1cc(NCc2ccccc2)nc(-c2ccccc2O)n1	0.77	i	i	-11*	-8	i	133*	0.13*
CC1CCc2sc(C(=O)N/N=C/c3ccc(O)cc3)cc2C1 (configuration not stated)	-1.6	i	i	-10*	-5	i	57*	i
O=C(N/N=C/c1ccc[nH]1)c1cc(-c2ccc(Cl)cc2)nc2ccccc12	-0.61	i	i	-9.1*	-15	i	124*	0.12*
CCCCOCCCNC(=O)N[C@@H](CCSC)C(=O)OC	-0.05	i	i	i	-10	i	.	.
O=C(CSc1nc2ccccc2c(=O)n1CC1CCCO1)Nc1ccccc1Cl (configuration not stated)	-0.56	i	i	-12*	-6	-7.6*	104*	i
CC(=O)Nc1ccc(OC(=O)N2CCCC2)cc1	-0.17	i	i	i	-11	i	.	.
COc1ccc(NC(=O)c2ccc(-c3ccc(C)c4ccccc34)o2)cc1	0.9	i	i	i	-8	i	.	.
COc1ccc(-n2c(Cc3cccn3C)nnc2SCC(=O)Nc2cccc(NC(C)=O)c2)cc1	0.92	i	i	i	-12	i	.	.
COc1ccc(C(=O)COC(=O)C2CCN(c3ccc(C(F)(F)F)cn3)CC2)c(OC)c1	.	.	.	i	.	.	.	.
COCn1c(COc2ccc3ccccc3c2)nc2ccccc21	-0.02	i	i	-8.8*	-8	i	95*	i
COC(=O)c1cc(NC2c3ccccc3C(=O)N2c2cccnc2)cc(C(=O)OC)c1 (configuration not stated)	-0.07	i	i	-9*	-16	i	119*	0.15*
CCOc1ccc(C(C(=O)NC(C)(C)C)N(CCOC)C(=O)CCC(=O)Nc2ccccn2)cc1 (configuration not stated)	0.38	i	i	i	-9	i	.	.
CCN(CC)C(=O)c1c2c(nc3ccccc13)-c1ccccc1CC2	0.86	i	i	i	-3	i	.	.
OCc1ccc(N=Nc2ccccc2)cc1	0.68	i	i	i	-3	i	.	.
CCSc1nnc(-c2cccc(S(=O)(=O)N(CC)CC)c2)n1Cc1ccccc1	-0.35	i	i	-9.8*	-28	i	93*	i
COc1ccc(Cl)cc1C(=O)NCCCSc1ccccc1	-0.32	i	i	-9.2*	-7	i	112*	0.16*
CCOC(=O)c1cc2c(=O)n3ccccc3nc2n(CC(C)C)c1=NC(=O)c1ccco1	-0.25	i	i	i	-12	i	.	.
Cc1ccc(OCn2c(=O)sc3ccccc32)cc1	1.6	i	i	-11*	-9	i	112*	i
Cc1cc(OCC(=O)N(C)Cc2ccccc2)ccc1Cl	0.09	i	i	i	-6	i	.	.
COC(=O)C1(c2ccccc2)NC(c2ccc(O)cc2)C2C(=O)N(c3ccc4c(c3)OCO4)C(=O)C21 (configuration not stated)	-0.19	i	i	i	-5	i	.	.
CSc1nc(N2CCN(Cc3ccc4c(c3)OCO4)CC2)c2ccccc2n1	-0.2	i	i	-13*	-10	i	112*	i
COc1ccc(C(=O)C2CCCN(Cc3ccc4nonc4c3)C2)cc1OC (configuration not stated)	-0.01	i	i	i	-5	i	.	.
SMILES	Kir21 inh	KCNQ1 act	KCNQ1 inh	KCNK3 block	hERG protect	KCNK9 block	KCNK3 confirm	KCNK3 noninduced
Cc1oc(-c2cccc3ccccc23)nc1CN1CCN(c2ncnc3ccccc23)CC1	1.3	i	i	-9.7*	-16	i	112*	i
COc1ccc(OCCSc2nc(C)nc3ccccc23)cc1	0.71	i	i	-12*	-28	i	123*	i
COc1ccc(CCN2C(=S)N(C)C(=O)C2CC(=O)Nc2ccc(OC)cc2)cc1 (configuration not stated)	-0.67	i	i	-9.2*	-8	i	86*	0.15*
Fc1ccc(C(c2nnnn2Cc2cccs2)N2CCN(c3ccccc3)CC2)cc1 (configuration not stated)	0.57	i	i	-10*	-11	-7.4*	102*	i
N=c1n(Cc2ccc(Cl)cc2)c2ccccc2n1CC(O)COc1ccccc1 (configuration not stated)	-9.6*	i	i	-12*	-24	i	123*	i
COC(=O)c1ccccc1NC(=O)/C=C/C(=O)O	-0.07	i	i	i	0	i	.	.
N#CCC(CNc1ncc(C(F)(F)F)cc1Cl)OC(=O)c1ccc(Cl)cc1Cl (configuration not stated)	-0.41	i	i	-9.5*	-12	i	102*	0.16*
CCCN1C(=O)c2cc(C(=O)NC3CCCCCC3)ccc2C1O (configuration not stated)	1.1	i	i	-18*	2	i	82*	i
CCn1nnc2sc3c(c2c1=O)CCC(C)C3 (configuration not stated)	-0.41	i	i	i	-5	i	.	.
O=C(NCc1ccccc1)c1cccc(COc2ccccc2Cl)c1	1.7	i	6*	-12*	-3	i	112*	i
CCC(C(=O)OCC(=O)c1ccc2c(c1)NC(=O)CO2)c1ccccc1 (configuration not stated)	-0.63	i	i	i	-12	i	.	.
c1ccc(CN2CCN(c3nc(NCc4ccco4)c4ccccc4n3)CC2)cc1	-3.5	i	i	-11*	-38	i	141*	0.1*
CCC(C)(C)n1nnnc1C(c1cc(OC)c(OC)c(OC)c1)N1CCN(c2ccccc2)CC1 (configuration not stated)	0.03	i	i	i	-7	i	.	.
CCNc1ccc2c(Cl)cc(=O)oc2c1	0.32	i	i	i	-13	i	.	.
O=C(NCCCSc1ccccc1)c1cc(Br)ccc1O	-0.73	i	i	-8.8*	-15	i	151*	0.12*
O=[N+]([O-])c1ccc(N2CCN(C(=S)NC3CCCCC3)CC2)cc1	0.06	i	i	-8.8*	-15	i	104*	i
